KCNQ1 act: potentiators or activators of human KCNQ1 potassium channel; AID 2648; B-score at 10 µM; CHO-K1 KCNQ1, thallium flux FluxOR fluorescence; active compounds read high; hit rate 0.35% among 310,000;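 active = fluorescence ratio B-score, a plate-corrected score, at least three library SD, with initial intensity B-score within 5 SD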
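Assay system: stable KCNQ1 CHO-K1 line; medium: assay buffer, equal DMSO in all wells; timing: 90 min dye loading and 20 min compound exposure, both at room temperature; technique: kinetic FluxOR thallium fluorescence, 10-s 1-Hz baseline, 110-s post-stimulus read; read-out basis: B score of baseline-normalized fluorescence ratio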
KCNK3 inh: human KCNK3 channel inhibition, primary screen; O14649; CHO-KCNK3 thallium flux, FluxOR fluorescence; active compounds read low; B-score at 10 µM; hit rate 0.84% among 340,000; AID 602410;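 active = B-score under library mean minus 4 SD, starting fluorescence ratio at most library mean plus 5 SD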;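 note: more negative B-score means stronger inhibition of thallium flux through KCNK3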
hERG rescue: compounds protecting human hERG from proarrhythmic drug block | Q12809 | AID 1511 | CHO-hERG, FluxOR thallium flux, dofetilide IC70 present | hit rate 0.51% among 310,000 | activation (rescue from dofetilide block), less the hit threshold, % at 10 µM;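 active = activation above the mean of controls blocked by dofetilide plus 5 SD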;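 note: thallium influx through hERG after potassium depolarization seen as dye fluorescence rise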
Target sequence (Q12809 whole entry, looked up): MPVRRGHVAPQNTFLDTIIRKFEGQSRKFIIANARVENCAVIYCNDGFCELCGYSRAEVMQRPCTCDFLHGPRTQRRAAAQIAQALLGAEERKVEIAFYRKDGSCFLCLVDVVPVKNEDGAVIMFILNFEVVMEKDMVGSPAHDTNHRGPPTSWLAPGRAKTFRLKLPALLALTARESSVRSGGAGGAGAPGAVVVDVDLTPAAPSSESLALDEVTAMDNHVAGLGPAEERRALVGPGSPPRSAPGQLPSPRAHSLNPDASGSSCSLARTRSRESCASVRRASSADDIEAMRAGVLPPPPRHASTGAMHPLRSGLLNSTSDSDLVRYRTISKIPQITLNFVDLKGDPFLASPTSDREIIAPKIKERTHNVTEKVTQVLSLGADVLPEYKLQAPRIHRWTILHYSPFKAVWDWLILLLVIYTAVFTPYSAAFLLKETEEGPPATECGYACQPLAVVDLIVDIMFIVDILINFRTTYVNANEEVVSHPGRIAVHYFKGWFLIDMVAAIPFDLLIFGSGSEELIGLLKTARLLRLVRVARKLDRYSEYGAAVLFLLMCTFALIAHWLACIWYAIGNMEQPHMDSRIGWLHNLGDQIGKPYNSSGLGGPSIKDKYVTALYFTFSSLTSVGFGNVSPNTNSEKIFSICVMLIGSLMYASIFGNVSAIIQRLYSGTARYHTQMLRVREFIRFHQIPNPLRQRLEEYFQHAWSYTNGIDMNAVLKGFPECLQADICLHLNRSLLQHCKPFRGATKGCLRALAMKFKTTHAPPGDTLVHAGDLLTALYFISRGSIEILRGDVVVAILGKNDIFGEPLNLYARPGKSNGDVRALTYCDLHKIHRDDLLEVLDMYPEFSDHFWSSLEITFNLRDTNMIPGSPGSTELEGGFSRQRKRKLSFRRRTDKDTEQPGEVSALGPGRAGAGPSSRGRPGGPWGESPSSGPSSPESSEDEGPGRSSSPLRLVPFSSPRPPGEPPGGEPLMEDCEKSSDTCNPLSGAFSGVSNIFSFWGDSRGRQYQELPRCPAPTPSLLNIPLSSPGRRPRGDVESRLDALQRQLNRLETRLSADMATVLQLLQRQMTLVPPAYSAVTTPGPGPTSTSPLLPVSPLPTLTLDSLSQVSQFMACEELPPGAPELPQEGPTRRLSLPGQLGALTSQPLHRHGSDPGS
Kir21 block: Kir2.1 (mouse) channel inhibition | P35561 | HEK293-Kir2.1, FluxOR thallium flux fluorescence; active compounds read low | B-score at 10 µM | hit rate 0.85% among 310,000;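 active = fluorescence ratio B-score at or below minus 3 SD of library scores, with starting-brightness B-score within 2 SD, cut at about -4.2 in these data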;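 note: channel flux triggered by added potassium and thallium sulfate stimulus; B-score of peak minus minimum fluorescence over baseline after thallium stimulus; more negative B-score means stronger Kir2.1 block with less thallium influx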
KCNK9 block: inhibitors of human KCNK9 two-pore domain potassium channel; Q9NPC2; HEK293 KCNK9, FluxOR thallium flux fluorescence; active compounds read low; B-score at 10 µM; hit rate 1.2% among 310,000;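 active = ratio B-score over 3 SD below the library mean, with starting fluorescence within 5 SD of its mean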;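 note: negative B-score means less thallium flux so channel inhibition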
KCNQ1 block: inhibitors of human KCNQ1 potassium channel; P51787; CHO-K1 KCNQ1, FluxOR thallium flux fluorescence; active compounds read high; B-score at 10 µM; hit rate 1.3% among 310,000; AID 2642;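 active = compounds whose thallium flux B-score, printed positive for inhibition, exceeds three library SD while starting fluorescence stays within three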;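 note: channel opened by potassium depolarization with thallium stimulus after 20 min compound exposure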
KCNK9 block conf: human KCNK9 inhibitor confirmation; inhibition, % at 10 µM; hit rate 43% among 4,900; AID 492992; HEK293 KCNK9 cells, FluxOR thallium flux fluorescence; shares compounds with KCNK9 block;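 active = thallium signal inhibited by more than 5 SD of the compound-free buffer control wells, on both duplicate plates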;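 note: 0% = assay buffer control wells without compound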
Kir2-1 spec: tests whether KCNK9 modulators also affect mouse Kir2.1. hit rate 4% among 4,900. inhibition, % at 10 µM. AID 492993. Kir2.1 cells, FluxOR thallium flux fluorescence. shares compounds with KCNK9 block;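 active = thallium signal drop more than 5 SD beyond the mean of the no-compound control wells, seen in both duplicate plates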;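 note: signal is fluorescence rise after thallium addition divided by baseline fluorescence; plate controls were assay buffer only for no effect and full block by chlorpromazine control for full effect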
HEK293 Tl ctr: second check of KCNK9 modulator effects in non-induced HEK293 cells; inhibition, % at 10 µM; AID 492997; FluxOR thallium flux; shares compounds with KCNK9 block; hit rate 40% among 4,900;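 active = thallium signal drop beyond 5 SD of the untreated control mean, on both duplicate plates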;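 note: plate controls were buffer only IC0 wells for no effect and SID17386958 at its maximal inhibitory level for full effect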
* hit, by the source's call; i = inactive; / = not tested or not shown. Compounds with a hit are over-represented: about 3.7% of the library has one in this group of screens.

SMILES	KCNQ1 act	KCNK3 inh	hERG rescue	Kir21 block	KCNK9 block	KCNQ1 block	KCNK9 block conf	Kir2-1 spec	HEK293 Tl ctr
CC1CC(C)CN(C(=O)c2ccc(C(=O)c3ccccc3)cc2)C1 (stereo not given)	i	i	-12.9	1.65	i	i	i	i	i
CC1CCCN(C(=O)Cc2cn(Cc3cccc(Cl)c3)c3ccccc23)C1 (stereo not given)	i	i	-5.5	-2.05	-13.6*	i	71.5%*	46.5%*	37.0%*
O=C(CCN1C(=O)C2CCCCC2C1=O)N1CCN(S(=O)(=O)c2ccccc2)CC1 (stereo not given)	i	i	-10.8	-0.16	i	i	/	/	/
Cc1cc(C)cc(NC(=S)N2CCN(c3ncc(C(F)(F)F)cc3Cl)CC2)c1	i	i	-7.9	-0.31	i	i	/	/	/
C=CCOc1ccccc1CN1CCC(Cc2ccccc2)CC1	i	i	-5.0	-4.27*	i	i	i	i	i
O=C1c2ccccc2S(=O)(=O)c2cc(C(=O)N3CCN(c4ccc(Cl)cn4)CC3)ccc21	i	i	-9.7	1.46	i	i	/	/	/
CCOC(=O)N1CCN(S(=O)(=O)CCNC(=O)c2ccc(F)cc2)CC1	i	i	-10.3	-0.01	i	i	/	/	/
CC(C)c1nc(C(=O)N2CCc3c([nH]c4ccccc34)C2c2ccccn2)cs1 (stereo not given)	i	i	-3.9	1.74	i	i	/	/	/
O=C(O)CCCC(=O)N1CCN(c2nc(-c3ccccc3Cl)c3cc(Br)ccc3n2)CC1	i	i	-7.0	-0.61	i	i	/	/	/
Cc1ccc2c(c1)C1CN(C)CCC1N2C(=O)c1cccc(S(=O)(=O)N(C)C)c1 (stereo not given)	i	i	-20.3	1.08	i	i	/	/	/
COc1ccc(Cl)cc1-c1nc(SCC(=O)N(C)C2CCS(=O)(=O)C2)n[nH]1 (stereo not given)	/	i	/	/	/	/	/	/	/
Cc1ccc(OCCOCCOc2cccc3cccnc23)c(Br)c1	i	i	-10.0	-1.95	i	i	i	i	i
O=C(NCCOc1ccccc1F)c1cc(F)c(F)cc1Cl	i	i	1.7	1.44	i	i	/	/	/
CCOC(=O)CN(C(=O)COc1nc(-c2ccccc2)cc(C)c1C#N)c1ccccc1C	i	i	-10.9	0.94	i	i	i	i	i
CC(C(=O)N1CCc2ccccc21)N1CCN(S(=O)(=O)c2ccc(C(F)(F)F)cc2)CC1 (stereo not given)	/	i	/	/	/	/	/	/	/
O=C(C[C@@H]1C/C=C/CC[C@H](Cc2ccc(F)cc2)C(=O)OCCNC1=O)N[C@H](CO)Cc1ccccc1	/	i	/	/	/	/	/	/	/
COc1ccccc1/C=C(/CC(=O)NCc1ccc(F)cc1)c1nc2ccccc2s1	i	i	-9.0	0.01	-16.2*	i	65.5%*	i	36.5%*
O=S(=O)(NCC(c1ccco1)N1CCN(c2ccccc2F)CC1)c1ccc(F)cc1 (stereo not given)	i	i	-8.3	1.13	-12.8*	i	45.5%*	i	34.0%*
CC(C)CCN1C(=O)C2(OCCCO2)c2cc(Cl)ccc21	i	i	-6.6	-0.06	i	i	/	/	/
CCC(Sc1ccccn1)C(=O)Nc1cccc([N+](=O)[O-])c1 (stereo not given)	i	i	-12.6	-1.5	-8.58*	i	29.5%*	i	26.5%*
CC1(c2ccc(OC(F)F)cc2)NC(=O)N(CC(=O)Nc2ccc3c(c2)OCO3)C1=O (stereo not given)	13*	i	-16.1	-1.1	-9.8*	i	i	i	31.0%*
CC(C)N(C(=O)c1ccc2nc(-c3ccccc3)c(-c3ccccc3)nc2c1)C(C)C	i	i	-9.3	0.64	i	i	/	/	/
O=C(CSCc1ccccc1)N1CCN(c2cccc(C(F)(F)F)c2)CC1	i	i	-7.7	2.58	i	i	i	i	i
COc1ccc(-c2ccc(OC)c([C@H]3[C@H]4C=CC[C@@H](C)[C@@H]4C(=O)N3Cc3ccccc3)c2)cc1OC	i	i	-14.6	-0.93	i	i	i	i	i
CC(=O)c1cc2c(cc1NC(=O)CN1CCC(Cc3ccccc3)CC1)OCO2	i	i	-10.9	1.71	i	i	i	i	i
SMILES	KCNQ1 act	KCNK3 inh	hERG rescue	Kir21 block	KCNK9 block	KCNQ1 block	KCNK9 block conf	Kir2-1 spec	HEK293 Tl ctr
CN(C)c1nc(F)c(F)c(S(=O)(=O)c2ccccc2)c1F	i	i	-7.8	0.26	i	i	/	/	/
CSc1nc(C(=O)N2CCCC(N3CCN(c4ccccc4C)CC3)C2)cs1 (stereo not given)	i	i	-13.9	-0.46	i	i	i	i	i
Cn1nc(C(F)(F)F)c(/C=N/OC(=O)c2ccccc2Cl)c1SCc1ccccc1Cl	i	i	-13.9	1.05	-10.2*	i	44.5%*	i	36.0%*
CCCCn1cnc2c(c(-c3ccccc3)c(-c3ccccc3)n2Cc2ccco2)c1=N	i	i	-26.5	-10.3	-13.3*	10*	44.5%*	i	i
CC(C)(C)OC(=O)N1CCC(c2c(C(=O)NC3CC3)cnn2-c2ccc(Cl)cc2)CC1	i	i	-6.8	3.33	i	i	i	i	i
CCOC(=O)C1(CCc2ccccc2)CCN(Cc2cc(OC)c(OC)cc2OC)CC1	i	i	-14.4	-0.52	i	i	i	i	i
Cc1ccc(SC[C@H](C)CN2CC[C@H](C)CCC2=O)cc1	i	i	-7.5	-4.68*	i	i	i	i	i
O=c1c2cc(-c3ccccc3)sc2ncn1/N=C/c1ccco1	i	i	-4.2	-1.76	i	i	i	i	i
CCOC(=O)c1cc2c(ccn2C)n1Cc1ccc(C#N)cc1	i	i	-12.4	-1.79	-8.33*	i	37.0%*	i	30.5%*
COC(=O)c1ccc(C(=O)OC)c(NC(=O)CN(C)Cc2cccc(Cl)c2Cl)c1	i	i	-12.5	-2.28	-11.8*	i	80.0%*	i	46.0%*
COCCOC(=O)C1=C(C)N=C2SCCC(=O)N2C1c1ccc(C(=O)OC)cc1 (stereo not given)	i	i	-2.8	1.12	i	i	/	/	/
NC(=O)NCCN1CCN(c2ncc(C(F)(F)F)cc2Cl)CC1	i	i	-1.8	-1.51	i	i	/	/	/
O=C(NCc1ccncc1)C(=O)Nc1nc(C23CC4CC(CC(C4)C2)C3)cs1	i	i	-9.0	-0.16	i	i	/	/	/

High-throughput results from PubChem.
